Experimental data taken from ChEMBL document CHEMBL1153795, “Aromatic cyclic peroxides and related keto-compounds from the Plakortis sp. component of a sponge consortium” (2009).
≈ marks a conversion by molar mass, not a printed value. Calls of active or inactive are those of the source. The rule behind the calls is not given here.

What was measured:
Candida albicans = assay: Antifungal activity against Candida albicans after 24 hrs by broth macridilution method; assay type: functional, organism-based
Staphylococcus aureus = assay: Antibacterial activity against Staphylococcus aureus after 24 hrs by broth macridilution method; assay type: functional
In short: (§1)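 Broth macrodilution in LB medium (10 g/L Bactotryptone, 5 g/L Bactoyeast, 10 g/L NaCl, pH 7.5). Inoculum was set to 0.5 McFarland (2 × 10^8 cfu/mL) at 530 nm, then diluted 1:4000 to 50 000 cfu/mL. Tubes held eleven 2-fold dilutions (512–[…] µg/mL final) and were incubated 24 h at 37 °C. MIC90 was taken as the lowest concentration with no visible growth.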

Escherichia coli = assay: Antibacterial activity against Escherichia coli after 24 hrs by broth macridilution method; assay type: functional, organism-based; in short: as §1

CC(CCCCCCCCc1ccccc1)C[C@@]1(C)C[C@@H](C)[C@@](C)(O)OO1 (stereo partly specified)
Activity (Candida albicans): inactive | MIC (Staphylococcus aureus): 64 µg/mL (≈ 170 µM) | Activity (Escherichia coli): inactive

CC(=O)CC(C)CCCCCCCCc1ccccc1 (stereo unspecified)
Activity (Candida albicans): inactive | Activity (Escherichia coli): inactive

CC(=O)CC(C)CCCCCC/C=C/c1ccccc1 (stereo unspecified)
Activity (Candida albicans): inactive | Activity (Escherichia coli): inactive

CC(CCCCCC/C=C/c1ccccc1)C[C@@]1(C)C[C@@H](C)[C@@](C)(O)OO1 (stereo partly specified)
Activity (Candida albicans): inactive | Activity (Escherichia coli): inactive

COC(=O)C[C@]1(O)OO[C@@](C)(C/C(C)=C/C=C/Cc2ccccc2)C[C@H]1C
Activity (Candida albicans): inactive | Activity (Escherichia coli): inactive
